The target of test [1] is Geranylgeranyl transferase type I (Homo sapiens) (UniProt P49354+P53609). The test is described as follows: Inhibition of GGTase 1 in human RPMI8226 cells assessed as unmodified Rap1a accumulation at 5 mM incubated for 48 hrs by immunoblot method. It counts as cell-based. The note with it: RPMI-8226. The procedure, abridged: (§1)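 RPMI-8226 myeloma cells exposed 48 h to lovastatin (20 μM) or bisphosphonates (5 mM), untreated cells as reference. Whole-cell lysates made in RIPA buffer, membrane (detergent) fraction by Triton X-114 partitioning; immunoblotting with β-tubulin (lysate) or calnexin (detergent fraction) as loading controls. Rap1a antibody recognizes only unprenylated protein. Blots representative of two independent experiments.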

A short description of test [2]: Inhibition of recombinant GGTase 2 (unknown origin) using recombinant Rab1A and [3H]GGPP as substrate after 20 mins in presence of recombinant REP-2 by liquid scintillation counting analysis. Further details: species or system Homo sapiens.
For test [3], the system named is RPMI-8226. The test is described as follows: Induction of apoptosis in human RPMI8226 cells assessed as increase in caspase-3 cleavage at 5 mM incubated for 48 hrs by immunoblot method. Format: functional, cell-based. The procedure, abridged: as §1
Background: Immunoblotting shows a protein as a band on a membrane.

The test system of test [4] is RPMI-8226. Kind of test: Induction of endoplasmic reticulum stress in human RPMI8226 cells assessed as increase in calnexin cleavage at 5 mM incubated for 48 hrs by immunoblot method. Format: functional, cell-based.
Test [5] deals with RPMI-8226. The test is described as follows: Inhibition of GGTase 2 in human RPMI8226 cells assessed as reduction in membrane bound Rab6 protein at 5 mM incubated for 48 hrs by immunoblot method. Format: cell-based. The gist of the method: as §1
For test [6], the system named is RPMI-8226. The test is described as follows: Induction of apoptosis in human RPMI8226 cells assessed as increase in PARP cleavage at 5 mM incubated for 48 hrs by immunoblot method. Format: functional, cell-based. The procedure, abridged: as §1
Test [7] addresses T1, Farnesyl pyrophosphate synthase (Homo sapiens, UniProt P14324).
T1 sequence (P14324 whole entry): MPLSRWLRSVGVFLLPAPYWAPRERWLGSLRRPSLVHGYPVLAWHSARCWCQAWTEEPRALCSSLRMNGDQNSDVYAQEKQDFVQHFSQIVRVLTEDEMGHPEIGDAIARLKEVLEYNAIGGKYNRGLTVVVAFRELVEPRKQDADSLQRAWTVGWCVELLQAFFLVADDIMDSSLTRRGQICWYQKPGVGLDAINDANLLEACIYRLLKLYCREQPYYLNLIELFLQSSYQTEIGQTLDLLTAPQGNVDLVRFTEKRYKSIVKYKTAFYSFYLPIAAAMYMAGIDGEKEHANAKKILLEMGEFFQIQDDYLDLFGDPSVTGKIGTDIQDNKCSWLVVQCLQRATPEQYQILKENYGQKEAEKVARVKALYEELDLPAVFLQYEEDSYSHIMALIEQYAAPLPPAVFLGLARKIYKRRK
Kind of test: Inhibition of recombinant FDPS (unknown origin) assessed as decrease in […] level using GPP and [14C]IPP as substrate treated with enzyme for 10 mins prior to substrate challenge for 30 mins by liquid scintillation counting analysis.

Test [8] relates to RPMI-8226. Kind of test: Inhibition of GGTase 2 in human RPMI8226 cells assessed as disruption of monoclonal protein trafficking by measuring accumulation of intracellular lambda light chain at 5 mM incubated for 48 hrs by ELISA. Format: cell-based. The gist of the method: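 RPMI-8226 cells treated 48 h with lovastatin (20 μM) or bisphosphonates (5 mM); intracellular lambda light chain quantified by ELISA, expressed as percentage of untreated control (mean + SD, n=3); unpaired two-tailed t-test against untreated cells.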

Test [9] relates to RPMI-8226. Kind of test: Induction of apoptosis in human RPMI8226 cells assessed as increase in PARP cleavage at 20 uM incubated for 48 hrs by immunoblot method. Format: functional, cell-based. The gist of the method:
as §1

For test [10], the system named is RPMI-8226. The test is described as follows: Induction of apoptosis in human RPMI8226 cells assessed as increase in caspase-3 cleavage at 20 uM incubated for 48 hrs by immunoblot method. It counts as functional, cell-based. The procedure, abridged:
as §1

Activity calls are given as the source filed them. No cut-off for these calls is given here.

Broadly, the IC50 is the concentration that gives 50% inhibition. For `O=C(O)C(O)(Cc1cccnc1)P(=O)(O)O` (stereo unspecified), the inhibition entry in test [1] is “inactive”. Further, the half-maximal inhibitory concentration (IC50) in [2] was found to be 700 µM; in test [7] it was 200 µM. Further, the outcome in the test with RPMI-8226 [3], in the test with RPMI-8226 [4] and with RPMI-8226 [6] was Active. The inhibition result in the test on RPMI-8226 [5] and in the test on RPMI-8226 [8] was “Active” each time.
For the compound `O=C(O)C(Cc1cccnc1)P(=O)(O)O` (stereo unspecified), the inhibition result (in test [1]; with RPMI-8226 [8]) was “inactive” each time. For the same compound, the IC50 in [2] was found to be 1100 µM; in [7] it was 1000 µM. Besides, the outcome in the test on RPMI-8226 [3], in the test on RPMI-8226 [4] and in the test with RPMI-8226 [6] was Active. The inhibition entry with RPMI-8226 [5] is “Active”.
Turning to `CC[C@H](C)C(=O)O[C@H]1C[C@@H](C)C=C2C=C[C@H](C)[C@H](CC[C@@H]3C[C@@H](O)CC(=O)O3)[C@H]21`, the outcome in the test with RPMI-8226 [9] and in the test on RPMI-8226 [10] was Active.
For `O=C(O)C(O)(Cc1ccc[n+]([O-])c1)P(=O)(O)O` (stereo unspecified), the inhibition entry in test [1] is “inactive”. Further, the IC50 in test [2] was 1800 µM; in [7], 2000 µM. Besides, the inhibition entry in the test on RPMI-8226 [5] and in the test on RPMI-8226 [8] was “Active” throughout.
With `O=C(O)C(Cc1ccc[n+]([O-])c1)P(=O)(O)O` (stereo unspecified), the inhibition result (in [1]; in the test with RPMI-8226 [5]; in the test with RPMI-8226 [8]) was “inactive” throughout. For the same compound, the figures for the IC50 in [2] and in test [7] were 800 µM and over 2000 µM, respectively. Further, the outcome in the test with RPMI-8226 [3], with RPMI-8226 [4] and in the test with RPMI-8226 [6] was Active.

The values are drawn from ChEMBL document CHEMBL3421571, “N-Oxide derivatives of 3-(3-pyridyl)-2-phosphonopropanoic acids as potential inhibitors of Rab geranylgeranylation” (Bioorg Med Chem Lett, 2015).
